According to ChEMBL document CHEMBL4014338, “Discovery of Small Molecules as Multi-Toll-like Receptor Agonists with Proinflammatory and Anticancer Activities” (J Med Chem, 2017):

Assays:
Toll-like receptor 7 = molecular target: T1, Toll-like receptor 7 (Homo sapiens, UniProt Q9NYK1); assay: Agonist activity at human TLR7 expressed in HEK293 cells assessed as induction of NF-kB activation-mediated SEAP production after 24 hrs by HTS assay; assay type: cell-based
T1 sequence (Q9NYK1 whole entry): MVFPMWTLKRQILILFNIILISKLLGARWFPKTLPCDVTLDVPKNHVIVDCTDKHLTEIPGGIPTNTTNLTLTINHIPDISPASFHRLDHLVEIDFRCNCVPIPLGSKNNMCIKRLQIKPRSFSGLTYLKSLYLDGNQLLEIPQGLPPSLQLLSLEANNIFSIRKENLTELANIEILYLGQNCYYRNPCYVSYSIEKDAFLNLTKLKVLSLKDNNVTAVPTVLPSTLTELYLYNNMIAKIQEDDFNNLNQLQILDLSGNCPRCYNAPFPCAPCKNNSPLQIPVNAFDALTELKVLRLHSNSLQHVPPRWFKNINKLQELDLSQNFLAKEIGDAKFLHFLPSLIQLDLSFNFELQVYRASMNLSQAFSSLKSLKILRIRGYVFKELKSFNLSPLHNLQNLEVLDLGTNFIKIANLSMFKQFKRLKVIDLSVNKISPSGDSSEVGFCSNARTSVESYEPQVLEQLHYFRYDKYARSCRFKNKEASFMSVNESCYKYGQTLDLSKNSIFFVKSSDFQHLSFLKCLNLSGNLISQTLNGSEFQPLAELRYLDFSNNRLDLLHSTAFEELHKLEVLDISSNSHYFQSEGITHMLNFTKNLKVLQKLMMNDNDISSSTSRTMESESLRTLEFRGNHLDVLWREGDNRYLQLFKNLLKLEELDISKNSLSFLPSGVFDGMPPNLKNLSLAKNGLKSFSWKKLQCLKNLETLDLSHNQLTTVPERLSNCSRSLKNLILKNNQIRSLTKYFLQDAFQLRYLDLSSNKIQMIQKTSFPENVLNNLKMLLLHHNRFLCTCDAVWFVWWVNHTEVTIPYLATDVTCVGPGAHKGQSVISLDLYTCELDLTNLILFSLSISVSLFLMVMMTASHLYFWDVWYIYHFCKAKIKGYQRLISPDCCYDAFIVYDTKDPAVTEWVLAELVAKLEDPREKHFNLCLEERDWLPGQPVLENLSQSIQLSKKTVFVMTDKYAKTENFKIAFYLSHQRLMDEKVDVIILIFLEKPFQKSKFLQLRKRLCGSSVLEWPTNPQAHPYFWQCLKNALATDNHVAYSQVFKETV
Procedure, shortened: (§1)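 Stable HEK293 lines expressing a single hTLR plus a SEAP reporter, grown in DMEM/10% FBS with selective antibiotics. Seeded at 5 × 10^4 cells/well for 24 h at 37 °C, then treated 24 h. Supernatant mixed with QUANTI-Blue, 1 h at 37 °C, OD 620 nm. Cognate agonists: Pam3CSK4 (TLR2), poly I:C (TLR3), LPS (TLR4), FLA-BS (TLR5), R848 (TLR7). EC50 as mean ± SD.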

HeLa [1] = assay: Cell cycle arrest in human HeLa cells assessed as accumulation at G0/G1 phase at 30 uM after 24 hrs by propidium iodide staining based flow cytometry (reference value: 52%); assay type: functional
HeLa [2] = assay: Cell cycle arrest in human HeLa cells assessed as accumulation at S phase at 30 uM after 24 hrs by propidium iodide staining based flow cytometry (reference value: 31%); assay type: functional
HeLa [3] = assay: Antiproliferative activity against human HeLa cells after 24 hrs by WST1 assay; assay type: functional, cell-based
Procedure, shortened: (§2)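 Cells seeded at 5 × 10^3/well and left 24 h, then given a concentration series for 24, 48 or 72 h. WST-1 reagent added and incubated at 37 °C for 30 min–2 h until color change; absorbance 450 nm. Growth inhibition = (1 − [sample − background]/[control − background]) × 100. IC50 mean ± SD, three cell preparations.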

Toll-like receptor 3 = molecular target: T2, Toll-like receptor 3 (Homo sapiens, UniProt O15455); assay: Agonist activity at human TLR3 expressed in HEK293 cells assessed as induction of NF-kB activation-mediated SEAP production after 24 hrs by HTS assay; assay type: cell-based; procedure, shortened: as §1
T2 sequence (O15455 whole entry): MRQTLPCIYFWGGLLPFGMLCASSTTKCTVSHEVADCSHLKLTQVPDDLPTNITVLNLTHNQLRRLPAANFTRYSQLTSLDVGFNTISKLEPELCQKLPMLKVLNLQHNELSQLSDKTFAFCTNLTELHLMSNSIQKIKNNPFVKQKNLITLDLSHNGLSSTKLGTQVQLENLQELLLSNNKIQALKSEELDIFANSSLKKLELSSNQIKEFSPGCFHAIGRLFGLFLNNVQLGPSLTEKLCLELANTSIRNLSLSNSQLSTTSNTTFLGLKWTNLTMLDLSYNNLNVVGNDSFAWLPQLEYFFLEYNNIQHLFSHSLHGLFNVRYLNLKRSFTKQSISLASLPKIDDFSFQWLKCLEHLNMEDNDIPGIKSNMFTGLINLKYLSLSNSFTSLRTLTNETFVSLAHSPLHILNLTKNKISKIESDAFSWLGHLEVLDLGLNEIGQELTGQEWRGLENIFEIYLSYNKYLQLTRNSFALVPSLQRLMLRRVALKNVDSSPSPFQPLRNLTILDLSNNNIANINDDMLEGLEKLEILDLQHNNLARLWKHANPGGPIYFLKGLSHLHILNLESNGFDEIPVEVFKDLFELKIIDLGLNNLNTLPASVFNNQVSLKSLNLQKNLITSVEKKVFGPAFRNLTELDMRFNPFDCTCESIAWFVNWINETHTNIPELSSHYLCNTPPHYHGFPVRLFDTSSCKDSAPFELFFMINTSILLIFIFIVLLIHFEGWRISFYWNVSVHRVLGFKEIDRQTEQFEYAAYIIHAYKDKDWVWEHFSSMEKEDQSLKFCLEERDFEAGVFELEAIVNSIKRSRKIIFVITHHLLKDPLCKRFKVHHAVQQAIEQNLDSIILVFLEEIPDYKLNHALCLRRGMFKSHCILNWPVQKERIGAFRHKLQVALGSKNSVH

HeLa [4] = assay: Cell cycle arrest in human HeLa cells assessed as accumulation at G2/M phase at 20 uM after 24 hrs by propidium iodide staining based flow cytometry (reference value: 17%); assay type: functional
Toll-like receptor 5 = Toll-like receptor 5 (Homo sapiens, UniProt O60602); assay: Agonist activity at human TLR5 expressed in HEK293 cells assessed as induction of NF-kB activation-mediated SEAP production after 24 hrs by HTS assay; assay type: cell-based; procedure, shortened: as §1
Toll-like receptor 5, sequence (O60602 whole entry): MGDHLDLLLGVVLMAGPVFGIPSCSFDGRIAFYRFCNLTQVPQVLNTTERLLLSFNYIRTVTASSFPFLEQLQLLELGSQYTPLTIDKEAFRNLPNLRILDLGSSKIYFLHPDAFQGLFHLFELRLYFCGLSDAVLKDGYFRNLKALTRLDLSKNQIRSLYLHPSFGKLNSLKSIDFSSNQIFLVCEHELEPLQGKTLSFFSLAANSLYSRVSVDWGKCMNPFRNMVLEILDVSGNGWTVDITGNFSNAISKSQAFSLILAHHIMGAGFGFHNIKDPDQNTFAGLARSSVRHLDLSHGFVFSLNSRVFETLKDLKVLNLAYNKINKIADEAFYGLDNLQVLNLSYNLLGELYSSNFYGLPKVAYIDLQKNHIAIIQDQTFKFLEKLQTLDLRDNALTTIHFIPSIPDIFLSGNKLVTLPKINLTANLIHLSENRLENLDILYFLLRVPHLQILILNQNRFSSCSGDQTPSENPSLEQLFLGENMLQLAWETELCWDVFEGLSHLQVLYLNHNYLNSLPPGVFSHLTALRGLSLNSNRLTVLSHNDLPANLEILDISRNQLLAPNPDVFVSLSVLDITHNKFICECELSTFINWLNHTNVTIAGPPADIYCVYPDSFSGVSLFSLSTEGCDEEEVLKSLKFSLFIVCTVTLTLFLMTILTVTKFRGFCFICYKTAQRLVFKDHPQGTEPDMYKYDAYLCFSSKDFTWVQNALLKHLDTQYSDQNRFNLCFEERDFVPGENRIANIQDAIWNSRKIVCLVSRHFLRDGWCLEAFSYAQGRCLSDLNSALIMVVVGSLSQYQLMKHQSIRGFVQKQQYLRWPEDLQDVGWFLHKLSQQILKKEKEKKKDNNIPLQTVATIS

HeLa [5] = assay: Cell cycle arrest in human HeLa cells assessed as accumulation at S phase at 20 uM after 24 hrs by propidium iodide staining based flow cytometry (reference value: 31%); assay type: functional
HeLa [6] = assay: Antiproliferative activity against human HeLa cells after 72 hrs by WST1 assay; assay type: functional, cell-based; procedure, shortened: as §2
HeLa [7] = assay: Cell cycle arrest in human HeLa cells assessed as accumulation at S phase after 24 hrs by propidium iodide staining based flow cytometry; assay type: functional
HeLa [8] = assay: Cell cycle arrest in human HeLa cells assessed as accumulation at S phase at 10 uM after 24 hrs by propidium iodide staining based flow cytometry (reference value: 31%); assay type: functional

O=[N+]([O-])c1ccc(COc2cc3c(cc2OCc2ccc([N+](=O)[O-])cc2)OC2(C=C3)CCOCC2)cc1
EC50 (Toll-like receptor 7): > 100 µM
Activity (HeLa [1]): 41%
Activity (HeLa [2]): 39%
Activity (HeLa [3]): Dose-dependent effect
IC50 (HeLa [3]): 38.6 µM
EC50 (Toll-like receptor 3): 4.8 µM
Activity (HeLa [4]): 20%
EC50 (Toll-like receptor 5): > 100 µM
Activity (HeLa [5]): 37%
Activity (HeLa [6]): Dose-dependent effect
IC50 (HeLa [6]): 2.71 µM
Activity (HeLa [7]): Dose-dependent effect
Activity (HeLa [8]): 35%
